Data taken from ChEMBL document CHEMBL5331120, “Stapled β-Hairpin Antimicrobial Peptides with Improved Stability and Activity against Drug-Resistant Gram-Negative Bacteria” (J Med Chem, 2023).
Values after ≈ are worked out from the molar mass of the structure shown. Active and inactive are the calls of the source. The rule behind the calls is not given here.

Columns and labels:
[1] = system: Staphylococcus aureus; test: Antimicrobial activity against Staphylococcus aureus ATCC 29737 assessed as inhibition of bacterial growth incubated for 18 hrs by broth microdilution method; format: functional, organism-based
Summary of the method: (§1)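 Standard broth microdilution in MHB. Overnight culture (37 °C, 120 rpm) adjusted to OD600 0.07 and diluted 1000× to 3 × 10^5 CFU/mL. Peptides serially diluted in triplicate, 18 h at 37 °C with 120 rpm shaking. Growth read as OD600; MIC is the lowest concentration with no visible growth. Colistin served as control for Gram-negatives, vancomycin for S. aureus.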

[2] = system: Escherichia coli; test: Antimicrobial activity against Escherichia coli ATCC 25922 assessed as fold increase in MIC incubated for 18 hrs in presence of 10% fetal bovine serum by broth microdilution method relative to control; format: functional
Summary of the method: (§2)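 E. coli broth microdilution in MHB containing 10% fetal bovine serum. Inoculum 3 × 10^5 CFU/mL, diluted from an OD600 0.07 suspension. Incubated 18 h at 37 °C with 120 rpm shaking, OD600 read, triplicates. Fold change in MIC calculated against control MIC.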

[3] = system: Escherichia coli; test: Antimicrobial activity against colistin/carbapenem resistant Escherichia coli clinical isolate R3 harboring NDM-7 and OXA-181 gene assessed as fold increase in MIC incubated for 18 hrs by broth microdilution method relative to control; format: functional
[4] = system: Escherichia coli; test: Antimicrobial activity against colistin/carbapenem resistant Escherichia coli clinical isolate R2 harboring mcr-1 and NDM-1 gene assessed as fold increase in MIC incubated for 18 hrs by broth microdilution method relative to control; format: functional
[5] = system: Escherichia coli; test: Antimicrobial activity against Escherichia coli ATCC 25922 assessed as fold increase in MIC incubated for 18 hrs in presence of NaCl by broth microdilution method relative to control; format: functional
Summary of the method: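 MHB broth microdilution against E. coli with 150 mM NaCl added to the medium. Inoculum 3 × 10^5 CFU/mL, 37 °C, 120 rpm, 18 h, OD600 read, triplicates. MIC fold change taken relative to control.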

[6] = Stability of compound assessed as trypsin (unknown origin) mediated compound degradation by measuring parent compound remaining measured after 1 hr by RP-HPLC analysis; format: ADME, protein assay; conditions: human, read-out: Stability
Summary of the method: (§3)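 Peptide with trypsin at a 1:2000 trypsin/peptide molar ratio, 37 °C, sampled at 15, 30, 60 and 90 min. Reaction stopped with an equal volume of 50% acetonitrile/1% TFA. Analysed on C18 RP-HPLC with UV at 220 nm; intact peptide given as % of AUC.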

[7] = system: Cell membrane; test: Induction of inner membrane permeabilization in Escherichia coli ATCC 25922 assessed as SYTOX green uptake at 1 times MIC incubated for 1 hr by fluorescence based microplate reader analysis relative to control
Summary of the method: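 Exponential-phase cells washed twice in PBS pH 7, resuspended to OD600 0.4; equal volume SYTOX green (4 μM) added, 5 min. Peptide added (4, 8, 16 μM), 1 h at 37 °C with shaking. Fluorescence ex 488/em 523 nm; % uptake computed from untreated (F0) and positive-control peptide BTT1 (Fmax) signals. Three repeats.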

[8] = system: Cell membrane; test: Induction of outer membrane permeabilization in Escherichia coli ATCC 25922 assessed as NPN uptake at 1 times MIC incubated for 1 hr by fluorescence based microplate reader analysis relative to control
Summary of the method: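 Exponential-phase cells washed twice in PBS pH 7, resuspended to OD600 0.4; equal volume 40 μM NPN added, then equal volume peptide (4, 8, 16 μM). Incubated 1 h at 37 °C with shaking. Fluorescence ex 355/em 405 nm; % uptake relative to no-compound (F0) and colistin 100 μM control (Fmax). Three repeats.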

[9] = system: Escherichia coli; test: Antimicrobial activity against colistin resistant Escherichia coli clinical isolate R1 harboring mcr-1 gene assessed as fold increase in MIC incubated for 18 hrs by broth microdilution method relative to control; format: functional
[10] = system: Escherichia coli; test: Antimicrobial activity against Escherichia coli ATCC 25922 assessed as fold increase in MIC compound pretreated for 1 hr with trypsin and measured after 18 hrs by broth microdilution method relative to control; format: functional; conditions: trypsin pretreatment 1 hr; MIC measured after 18 hrs
Summary of the method: (§4)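 Peptide incubated with trypsin at a 1:2000 trypsin/peptide molar ratio (e.g., 1 mM peptide with 0.5 μM trypsin), 37 °C, 1 h. Reaction stopped at 80 °C for 10 min, then serially diluted against E. coli in MHB broth microdilution. Inoculum 3 × 10^5 CFU/mL, 37 °C, 120 rpm, 18 h, read by OD600, triplicates. Fold change in MIC taken versus untreated control.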

[11] = system: Pseudomonas aeruginosa; test: Antimicrobial activity against Pseudomonas aeruginosa ATCC 9027 assessed as inhibition of bacterial growth incubated for 18 hrs by broth microdilution method; format: functional; summary of the method: as §1
[12] = molecular target: Trypsin (Homo sapiens, UniProt P07477+P07478+P35030); test: Stability of compound assessed as trypsin (unknown origin) mediated compound degradation by measuring parent compound remaining measured after 1.5 hrs by RP-HPLC analysis; format: ADME, protein assay; conditions: for remaining at 1.5 h: trypsin, read-out: Stability; summary of the method: as §3
[13] = system: Escherichia coli; test: Antimicrobial activity against Escherichia coli ATCC 25922 assessed as inhibition of bacterial growth incubated for 18 hrs in presence of 10% fetal bovine serum by broth microdilution method; format: functional, organism-based; summary of the method: as §2
[14] = system: Escherichia coli; test: Antimicrobial activity against Escherichia coli ATCC 25922 assessed as inhibition of bacterial growth compound pretreated for 1 hr with trypsin and measured after 18 hrs by broth microdilution method; format: functional, organism-based; summary of the method: as §4
[15] = system: Escherichia coli; test: Antimicrobial activity against colistin/carbapenem resistant Escherichia coli clinical isolate R2 harboring mcr-1 and NDM-1 gene assessed as inhibition of bacterial growth incubated for 18 hrs by broth microdilution method; format: functional, organism-based
Summary of the method: (§5)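 Overnight MHB culture (37 °C, 120 rpm) adjusted to OD600 0.07 (~10^8 CFU/mL), then diluted 1000× to 3 × 10^5 CFU/mL. Peptides serially diluted with the bacterial suspension in triplicate, shaken at 37 °C, 120 rpm for 18 h, then OD600 read. MIC is the lowest concentration with no visible growth. Colistin as positive control.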

[16] = system: Escherichia coli; test: Antimicrobial activity against colistin resistant Escherichia coli clinical isolate R1 harboring mcr-1 gene assessed as inhibition of bacterial growth incubated for 18 hrs by broth microdilution method; format: functional, organism-based; summary of the method: as §5
[17] = system: Escherichia coli; test: Antimicrobial activity against Escherichia coli ATCC 25922 assessed as inhibition of bacterial growth incubated for 18 hrs by broth microdilution method; format: functional; summary of the method: as §1
[18] = system: Erythrocyte; test: Hemolytic activity in human RBC upto 128 uM incubated for 1 hr by absorbance based analysis; format: toxicity, cell-based
Summary of the method: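 Washed human RBCs from healthy volunteers at 4% in PBS. Peptide at 4–128 μM, 37 °C for 1 h. Supernatant after 1000g, 10 min spin read at OD540. 1% Triton X-100 gave full lysis; % hemolysis derived and HC50 estimated.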

[19] = system: Escherichia coli; test: Bactericidal activity against Escherichia coli ATCC 25922 assessed as cell killing at 2 times MIC measured after 3 hrs relative to control; format: functional
Summary of the method: (§6)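 Time-kill against E. coli ATCC 25922 at 1× and 2× MIC, counted as CFU/mL over time. Limit of detection 50 CFU/mL; experiments repeated two times.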

[20] = system: Escherichia coli; test: Induction of membrane morphological changes in Escherichia coli ATCC 25922 at 16 uM measured after 3 to 6 hrs by TEM analysis; format: functional, organism-based; conditions: time 3-6 hrs
[21] = system: Escherichia coli; test: Bactericidal activity against Escherichia coli ATCC 25922 assessed as cell killing at 1 times MIC measured after 6 hrs relative to control; format: functional; summary of the method: as §6
[22] = system: Escherichia coli; test: Induction of membrane morphological changes in Escherichia coli ATCC 25922 at 16 uM measured after 1 hr by TEM analysis; format: functional, organism-based
[23] = system: Escherichia coli; test: Antimicrobial activity against colistin/carbapenem resistant Escherichia coli clinical isolate R3 harboring NDM-7 and OXA-181 gene assessed as inhibition of bacterial growth incubated for 18 hrs by broth microdilution method; format: functional, organism-based
[24] = system: Escherichia coli; test: Antimicrobial activity against colistin/carbapenem resistant Escherichia coli clinical isolate R2 harboring mcr-1 and NDM-1 gene assessed as fold reduction in MIC incubated for 18 hrs by broth microdilution method; format: functional
[25] = system: Escherichia coli; test: Antimicrobial activity against colistin/carbapenem resistant Escherichia coli clinical isolate R3 harboring NDM-7 and OXA-181 gene assessed as fold reduction in MIC incubated for 18 hrs by broth microdilution method; format: functional
[26] = system: Escherichia coli; test: Antimicrobial activity against colistin resistant Escherichia coli clinical isolate R1 harboring mcr-1 gene assessed as fold reduction in MIC incubated for 18 hrs by broth microdilution method; format: functional

Compound	Activity [1]	remaining at 1 h [6] [%]	Activity [7] [%]	Activity [8] [%]	fold change (FC) [10]	MIC [11] [µM]	remaining at 1.5 h [12] [%]	Activity [13]	Activity [14]	Activity [15]	Activity [16]	MIC [17] [µM]	Activity [18]	further results
H-LKLKLKPGKLKLKL-OH	inactive	< 10	80	40	8									fold change (FC) [2]: 8; fold change (FC) [3]: >=8; fold change (FC) [4]: >=8; fold change (FC) [5]: 32; fold change (FC) [9]: >=8
CC(C)C[C@H](NC(=O)[C@H](CCCCN)NC(=O)[C@H](CC(C)C)NC(=O)[C@H](CCCCN)NC(=O)[C@@H]1CC/C=C/CC[C@H](NC(=O)[C@H](CCCCN)NC(=O)[C@H](CC(C)C)NC(=O)[C@H](CCCCN)NC(=O)[C@@H](N)CC(C)C)C(=O)N[C@@H](CCCCN)C(=O)N2CCC[C@@H]2C(=O)NCC(=O)N[C@@H](CCCCN)C(=O)N1)C(=O)O	inactive					8 (≈ 12.7 µg/mL)	> 40	Active	Active	Active	Active	8 (≈ 12.7 µg/mL)	Non-Toxic	
CC(C)C[C@@H]1NC(=O)[C@H](CCCCN)NC(=O)CNC(=O)C2CCCN2C(=O)[C@H](CCCCN)NC(=O)[C@H](CC(C)C)NC(=O)[C@H](CCCCN)NC(=O)[C@H](CC(C)C)NC(=O)[C@H](CCCCN)NC(=O)[C@@H](N)CC/C=C/CC[C@@H](C(=O)O)NC(=O)[C@H](CCCCN)NC(=O)[C@H](CC(C)C)NC(=O)[C@H](CCCCN)NC1=O (single isomer, unassigned)	inactive		80	70		8 (≈ 12.7 µg/mL)	> 40	Active	Active	Active	Active	8 (≈ 12.7 µg/mL)	Non-Toxic	Activity [19]: 100%; Activity [20]: Active; Activity [21]: 100%; Activity [22]: inactive
CC(C)C[C@@H]1NC(=O)[C@H](CCCCN)NC(=O)CNC(=O)C2CCCN2C(=O)[C@H](CCCCN)NC(=O)[C@H](CC(C)C)NC(=O)[C@H](CCCCN)NC(=O)[C@H](CC(C)C)NC(=O)[C@H](CCCCN)NC(=O)[C@@H](N)CC/C=C/CCC[C@@H](C(=O)O)NC(=O)[C@H](CCCCN)NC(=O)[C@H](CC(C)C)NC(=O)[C@H](CCCCN)NC1=O (single isomer, unassigned)	inactive	< 10			>=2	8 (≈ 12.8 µg/mL)				Active	Active	8 (≈ 12.8 µg/mL)	Non-Toxic	Activity [23]: Active
CC(C)C[C@@H]1NC(=O)[C@H](CCCCN)NC(=O)CNC(=O)[C@H]2CCCN2C(=O)[C@H](CCCCN)NC(=O)[C@H](CC(C)C)NC(=O)[C@H](CCCCN)NC(=O)[C@@H]2CC/C=C\CCC[C@H](NC(=O)[C@H](CCCCN)NC1=O)C(=O)N[C@@H](CCCCN)C(=O)N[C@H](C(=O)O)CC/C=C/CCC[C@H](N)C(=O)N[C@@H](CCCCN)C(=O)N2	inactive							Active	Active				Non-Toxic	Activity [11]: inactive; Stability ([12]; 1.5 h): Unstable; fold change (FC) [24]: 2; fold change (FC) [25]: 2; fold change (FC) [26]: 2; Activity [17]: inactive
